The record followed here is ChEMBL document CHEMBL4627266, “Design and biological evaluation of a novel type of potential multi-targeting antimicrobial sulfanilamide hybrids in combination of pyrimidine and azoles” (Bioorg Med Chem Lett, 2020).

Values after ≈ are worked out from the molar mass of the structure shown. Active and inactive are the calls of the source. The calls are words filed in the database; no cut-off is given here.

Experiment [1] has as its system Staphylococcus aureus. Nature of the experiment: Antibacterial activity against methicillin-resistant Staphylococcus aureus by two fold serial microbroth dilution method. In kind it is functional. Put shortly:
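Two-fold serial microbroth dilution in microdilution plates, run per CLSI, with clinical antibacterial drugs as positive controls. The MRSA strain was a drug-resistant clinical isolate from infected patients. MIC (μg/mL) was read as the lowest concentration giving complete inhibition of visible bacterial growth.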
A general note: In broth dilution the organism is exposed to a series of concentrations in liquid medium.

Experiment [2] relates to Staphylococcus aureus. Nature of the experiment: Antibacterial activity against Staphylococcus aureus by two fold serial microbroth dilution method. In kind it is functional. Put shortly: (§1)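 Two-fold serial dilution in microdilution plates (micro broth dilution) following CLSI. Panel includes clinical drug-resistant isolates and ATCC reference strains. Clinical drugs were run as positive controls.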

In experiment [3] the test system is Staphylococcus aureus. The experiment in a line: Antibacterial activity against Staphylococcus aureus ATCC 25923 by two fold serial microbroth dilution method. In kind it is functional. The method in brief: as §1
The subject of experiment [4] is Enterococcus faecalis. Nature of the experiment: Antibacterial activity against Enterococcus faecalis by two fold serial microbroth dilution method. The class given is functional. The method in brief:
as §1

In another experiment the test system is Klebsiella pneumoniae. The experiment in a line: Antibacterial activity against Klebsiella pneumoniae by two fold serial microbroth dilution method. In kind it is functional. The method in brief:
as §1

For experiment [5], the system named is Escherichia coli. Nature of the experiment: Antibacterial activity against Escherichia coli by two fold serial microbroth dilution method. The class given is functional. Put shortly:
as §1

Experiment [6] relates to Escherichia coli. Nature of the experiment: Antibacterial activity against Escherichia coli ATCC 25922 by two fold serial microbroth dilution method. In kind it is functional. Put shortly:
as §1

In experiment [7] the test system is Pseudomonas aeruginosa. The experiment in a line: Antibacterial activity against Pseudomonas aeruginosa by two fold serial microbroth dilution method. In kind it is functional. The method in brief: as §1
In experiment [8] the test system is Pseudomonas aeruginosa. The experiment in a line: Antibacterial activity against Pseudomonas aeruginosa ATCC 27853 by two fold serial microbroth dilution method. In kind it is functional. The method in brief:
as §1

The subject of another experiment is Acinetobacter baumannii. Nature of the experiment: Antibacterial activity against Acinetobacter baumannii by two fold serial microbroth dilution method. In kind it is functional. The method in brief:
as §1

For experiment [9], the system named is Candida albicans. The experiment in a line: Antifungal activity against Candida albicans by two fold serial microbroth dilution method. In kind it is functional. The method in brief: (§2)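 Antifungal MIC by two-fold serial dilution following CLSI, with a clinical drug as positive control. Panel includes clinical drug-resistant fungal isolates.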
The next experiment concerns Candida tropicalis. Nature of the experiment: Antifungal activity against Candida tropicalis by two fold serial microbroth dilution method. In kind it is functional. Put shortly: as §2
For another experiment, the system named is Aspergillus fumigatus. Nature of the experiment: Antifungal activity against Aspergillus fumigatus by two fold serial microbroth dilution method. In kind it is functional. The method in brief: as §2
Experiment [10] has as its system Staphylococcus aureus. The experiment in a line: Antibacterial activity against Staphylococcus aureus ATCC 29213 by two fold serial microbroth dilution method. The class given is functional. Put shortly:
as §1

The subject of experiment [11] is Candida albicans. Nature of the experiment: Antifungal activity against Candida albicans ATCC 90023 by two fold serial microbroth dilution method. In kind it is functional. Put shortly: as §2
Experiment [12] deals with Enterococcus faecalis. The experiment in a line: Antibacterial activity against Enterococcus faecalis measured after 16 passages by microbroth dilution method. The class given is functional, organism-based.

Regarding `Nc1ccc(S(=O)(=O)Nc2nccc(-n3ccc4cc([N+](=O)[O-])ccc43)n2)cc1`, the MIC came to 16 µg/mL (≈ 39 µM) in the experiment on Staphylococcus aureus [1]; 32 µg/mL (≈ 78 µM) with Staphylococcus aureus [2]; 4 µg/mL (≈ 9.75 µM) with Staphylococcus aureus [3]; 8 µg/mL (≈ 19.5 µM) in the experiment on Enterococcus faecalis [4]; 32 µg/mL (≈ 78 µM) in the experiment on Klebsiella pneumoniae; 8 µg/mL (≈ 19.5 µM) against Escherichia coli [5]. For the same molecule, the MIC against Escherichia coli [6] is 128 µg/mL (≈ 312 µM); against Pseudomonas aeruginosa [7], 16 µg/mL (≈ 39 µM); with Pseudomonas aeruginosa [8] it was 8 µg/mL (≈ 19.5 µM); against Acinetobacter baumannii, 128 µg/mL (≈ 312 µM); in the experiment on Candida albicans [9], 2 to 8 µg/mL (≈ 4.87 to 19.5 µM); against Candida tropicalis, 2 to 8 µg/mL (≈ 4.87 to 19.5 µM). Further, the MIC in the experiment with Aspergillus fumigatus was 2 to 8 µg/mL (≈ 4.87 to 19.5 µM); with Staphylococcus aureus [10] it was 64 µg/mL (≈ 156 µM).
Regarding `CCCc1nccn1-c1ccnc(NS(=O)(=O)c2ccc(N)cc2)n1`, the MIC in the experiment on Staphylococcus aureus [1] was 16 µg/mL (≈ 44.6 µM); against Staphylococcus aureus [2] it was 8 µg/mL (≈ 22.3 µM); in the experiment with Staphylococcus aureus [3] it was 64 µg/mL (≈ 179 µM); with Enterococcus faecalis [4], 64 µg/mL (≈ 179 µM); against Klebsiella pneumoniae, 64 µg/mL (≈ 179 µM); against Escherichia coli [5], 16 µg/mL (≈ 44.6 µM). Further, the MIC against Escherichia coli [6] was found to be 128 µg/mL (≈ 357 µM); in the experiment with Pseudomonas aeruginosa [7] it was 128 µg/mL (≈ 357 µM); in the experiment on Pseudomonas aeruginosa [8] it was 128 µg/mL (≈ 357 µM); against Acinetobacter baumannii, 32 µg/mL (≈ 89.3 µM); against Candida albicans [11], 4 µg/mL (≈ 11.2 µM); in the experiment with Staphylococcus aureus [10], 8 µg/mL (≈ 22.3 µM).
Regarding `Cc1ccc2c(ccn2-c2ccnc(NS(=O)(=O)c3ccc(N)cc3)n2)c1`, the MIC stood at 4 µg/mL (≈ 10.5 µM) against Staphylococcus aureus [1]; 16 µg/mL (≈ 42.2 µM) in the experiment on Staphylococcus aureus [2]; 4 µg/mL (≈ 10.5 µM) against Staphylococcus aureus [3]; 8 µg/mL (≈ 21.1 µM) with Enterococcus faecalis [4]; 8 µg/mL (≈ 21.1 µM) against Klebsiella pneumoniae; 8 µg/mL (≈ 21.1 µM) against Escherichia coli [5]. Besides, the MIC is 32 µg/mL (≈ 84.3 µM) against Escherichia coli [6]; 4 µg/mL (≈ 10.5 µM) with Pseudomonas aeruginosa [7]; 4 µg/mL (≈ 10.5 µM) in the experiment on Pseudomonas aeruginosa [8]; 64 µg/mL (≈ 169 µM) in the experiment with Acinetobacter baumannii; 2 to 8 µg/mL (≈ 5.27 to 21.1 µM) in the experiment on Candida albicans [9]; 2 to 8 µg/mL (≈ 5.27 to 21.1 µM) against Candida tropicalis. The MIC was 2 to 8 µg/mL (≈ 5.27 to 21.1 µM) against Aspergillus fumigatus and 16 µg/mL (≈ 42.2 µM) against Staphylococcus aureus [10].
For the molecule `Nc1ccc(S(=O)(=O)Nc2nccc(-n3cnc4ccccc43)n2)cc1`, the MIC against Staphylococcus aureus [1] is 8 µg/mL (≈ 21.8 µM); with Staphylococcus aureus [2], 256 µg/mL (≈ 699 µM); with Staphylococcus aureus [3], 512 µg/mL (≈ 1400 µM); against Enterococcus faecalis [4], 256 µg/mL (≈ 699 µM); with Klebsiella pneumoniae, 256 µg/mL (≈ 699 µM); in the experiment with Escherichia coli [5], 128 µg/mL (≈ 349 µM). For the same molecule, the MIC worked out at 256 µg/mL (≈ 699 µM) in the experiment with Escherichia coli [6]; 512 µg/mL (≈ 1400 µM) in the experiment on Pseudomonas aeruginosa [7]; 256 µg/mL (≈ 699 µM) with Pseudomonas aeruginosa [8]; 512 µg/mL (≈ 1400 µM) against Acinetobacter baumannii; 256 µg/mL (≈ 699 µM) in the experiment on Staphylococcus aureus [10].
For `Nc1ccc(S(=O)(=O)Nc2nccc(-n3ccnc3)n2)cc1`, the MIC in the experiment on Staphylococcus aureus [1] was found to be 32 µg/mL (≈ 101 µM); against Staphylococcus aureus [2] it was 128 µg/mL (≈ 405 µM); in the experiment on Staphylococcus aureus [3], 256 µg/mL (≈ 809 µM); in the experiment with Enterococcus faecalis [4], 128 µg/mL (≈ 405 µM); in the experiment with Klebsiella pneumoniae, 256 µg/mL (≈ 809 µM); with Escherichia coli [5], 256 µg/mL (≈ 809 µM). Also, the MIC against Escherichia coli [6] was determined as 256 µg/mL (≈ 809 µM); with Pseudomonas aeruginosa [7], 128 µg/mL (≈ 405 µM); in the experiment with Pseudomonas aeruginosa [8], 256 µg/mL (≈ 809 µM); in the experiment on Acinetobacter baumannii it was 64 µg/mL (≈ 202 µM); in the experiment on Staphylococcus aureus [10], 128 µg/mL (≈ 405 µM).
For `Cc1nccn1-c1ccnc(NS(=O)(=O)c2ccc(N)cc2)n1`, the minimal inhibitory concentration (MIC) in the experiment with Staphylococcus aureus [1] came out at 128 µg/mL (≈ 387 µM); against Staphylococcus aureus [2] it was 256 µg/mL (≈ 775 µM); against Staphylococcus aureus [3] it was 256 µg/mL (≈ 775 µM); against Enterococcus faecalis [4] it was 128 µg/mL (≈ 387 µM); against Klebsiella pneumoniae it was 512 µg/mL (≈ 1550 µM); in the experiment on Escherichia coli [5], 128 µg/mL (≈ 387 µM). For the same molecule, the MIC against Escherichia coli [6] came out at 256 µg/mL (≈ 775 µM); in the experiment on Pseudomonas aeruginosa [7], 128 µg/mL (≈ 387 µM); in the experiment on Pseudomonas aeruginosa [8], 256 µg/mL (≈ 775 µM); with Acinetobacter baumannii it was 256 µg/mL (≈ 775 µM); with Staphylococcus aureus [10], 256 µg/mL (≈ 775 µM).
As for `CCn1cc(C(=O)O)c(=O)c2cc(F)c(N3CCNCC3)cc21` [NORFLOXACIN], the MIC with Staphylococcus aureus [1] is 8 µg/mL (≈ 25.1 µM); in the experiment on Staphylococcus aureus [2], 0.5 µg/mL (≈ 1.57 µM); against Staphylococcus aureus [3] it was 1 µg/mL (≈ 3.13 µM); with Enterococcus faecalis [4] it was 4 µg/mL (≈ 12.5 µM); in the experiment with Klebsiella pneumoniae, 4 µg/mL (≈ 12.5 µM); against Escherichia coli [5] it was 16 µg/mL (≈ 50.1 µM). Besides, the MIC with Escherichia coli [6] came out at 8 µg/mL (≈ 25.1 µM); in the experiment with Pseudomonas aeruginosa [7], 2 µg/mL (≈ 6.26 µM); with Pseudomonas aeruginosa [8], 0.5 µg/mL (≈ 1.57 µM); in the experiment with Acinetobacter baumannii, 8 µg/mL (≈ 25.1 µM); with Staphylococcus aureus [10], 2 µg/mL (≈ 6.26 µM). The outcome in the experiment with Enterococcus faecalis [12] was inactive.

The MIC is the lowest concentration that inhibits growth of the organism.
